Source: PubChem
Only a selection was taken, and hits are over-represented in it overall.
Hep lipid drop: hepatic lipid droplet formation modulation; AML12 mouse hepatocytes, oleate lipid droplets, BODIPY imaging; inhibition, % at 6.5 µM; 240,000 tested, 0.4% active; AID 1656;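 active = lipid droplet intensity inhibited by at least 50%, with more than 500 cells counted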
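Material: mouse AML12 hepatocyte cell line, fixed after treatment; Timing: compound with oleate, overnight; Technique: high-content imaging of BODIPY-stained droplets and DAPI nuclei; Probe or stimulus: oleate, 100 µM final; Dosing: compound at 6.5 µM only.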
T cruzi repl: T. cruzi replication inhibition | 300,000 tested, 1.4% active | inhibition, % (no concentration beside the values) | T. cruzi beta-gal in NIH3T3, luminescence, 90 h;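 active = mean inhibition across valid replicates above about 55%, limit read from the data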;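 note: signal also drops with host cell toxicity which is not excluded here; 0% = plate median of DMSO wells and 100% = zero luminescence signal; higher percent means less beta-gal luminescence so fewer parasites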
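compound dosing = single 50 nL compound addition per well in DMSO | material = NIH/3T3 host cells with β-galactosidase reporter T. cruzi | input = 5,000 host fibroblasts per well | timing = ≥90 h infection period, 3 h prior cell attachment | read-out basis = percent inhibition of parasite-derived β-gal signal | detection = GalScreen β-gal luminescence, detergent lysis, 60 min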
MPTP block: blocks calcium-induced mitochondrial swelling | isolated mouse mitochondria, Ca2+ swelling absorbance, 30 min | 360,000 tested, 1.4% active | inhibition, % at 10 µM;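 active = inhibition of 50% or more, scaled per plate between neutral and stimulator controls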;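 note: 0% = DMSO wells given calcium and 100% = 1 mM EGTA wells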
Lmaj promast: Leishmania major promastigote growth inhibition; Leishmania major promastigotes, resazurin fluorescence viability; inhibition, % at 10 µM; 200,000 tested, 9% active; in the data active = inhibition above about 50%;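 note: promastigotes grown with compound for 44 hours at 28 °C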
DTT redox prof: compounds producing H2O2 with reducing agent – biochemical, NIH compound library profiling, artefact control for MLSCN library redox annotation, primary screen; DTT-dependent redox cycling H2O2, phenol red/HRP absorbance; 100% = 100 µM peroxide control, 0% = buffer; activation, % at 10 µM; 200,000 tested, 0.03% active;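 active = activation of at least 50% relative to the plate's high and low controls in the primary single-dose screen; inactive = activation below 50%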;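 note: compound incubated with DTT at 0.8 mM final as the reducing agent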
An asterisk follows results filed as active; · = no result shown.

SMILES	Hep lipid drop	T cruzi repl	MPTP block	Lmaj promast	DTT redox prof
Cc1cccc(OCCCOc2cccc3cccnc23)c1C	·	3	1	69*	-4
Cc1[nH]nc2nc(SCC(=O)NC3CCCCC3)n(-c3ccc(Br)cc3)c(=N)c12	-12	-15	-1	·	·
CC1CCCCN1S(=O)(=O)c1ccc(N(C(=O)c2cnccn2)C(C(=O)NC2CCCC2)c2cccs2)cc1 (configuration not stated)	-11	9	4	93*	-1
CCOC(=O)C1=C(C)N(c2ccccc2)C(=O)NC1c1cccc([N+](=O)[O-])c1 (configuration not stated)	-31	8	0	95*	-1
Cc1cc2nc3n(c2cc1C)CCCN3	-19	67*	0	·	·
CCn1ncc(CN2CCCC(C(=O)c3cccc(OC(C)C)c3)C2)c1C (configuration not stated)	-12	65*	-1	80*	-1
COc1ccc(CNC(=S)Nc2ccccc2F)cc1	-1	-9	0	·	·
O=C(O)c1cccc(NC(=O)c2cccc(S(=O)(=O)N3CCc4ccccc4C3)c2)c1	20	1	-2	-11	0
CCc1ccc(CNC(=O)CCCn2c(=O)c3cccn3c3cccnc32)cc1	3	12	0	·	·
CC(C)CN1CCN(Cc2nc3ccccc3s2)CC1CCO (configuration not stated)	-5	28	1	6	-1
CCOc1cc(C(N)=O)cc(Br)c1OCc1ccccc1	-6	9	1	100*	-1
CCc1cc(-c2nnn(CCC3COCCO3)c2CC)ccc1-c1cn(Cc2ccccc2)nn1 (configuration not stated)	·	·	5	·	·
Cc1ccccc1NC(=S)NC1CCN(Cc2ccccc2)CC1	-12	-3	-3	94*	0
O=[N+]([O-])c1ccc(N2CCN(C(=S)Nc3ccccc3)CC2)cc1	18	-60	0	-4	-2
Cn1cnc(C(=O)N2CCc3ccccc3C2)c1C(=O)N1CCc2ccccc2C1	·	·	0	·	·
O=C(CCC(=O)N1CCN(c2cccc(Cl)c2)CC1)c1cccs1	·	23	0	·	·
Cc1ccc(N2CCN(/N=C/c3c(C)nn(-c4ccccc4)c3Cl)CC2)cc1	8	-4	0	89*	0
O=C(Nc1ccc2c(c1)OCO2)C1CCCN1C(=O)Nc1ccccc1 (configuration not stated)	23	-1	0	·	·
COc1ccccc1OCC(=O)NNc1c2ccccc2nc2ccccc12	6	32	8	·	·
Cc1cccc(C)c1N1C(=O)CCC(C)(C)C1=O	-9	5	-1	·	·
COc1cccc2[nH]c3c(N4CCc5ccccc5C4)ncnc3c12	14	31	·	·	·
O=C(C1CCCN(Cc2ccccc2F)C1)N1CCc2ccccc2C1 (configuration not stated)	-13	28	1	·	·
C/C(=N/NC(=O)c1cn(-c2cccc(C)n2)cn1)c1ccc(C)cc1	·	·	-1	77*	2
O=C(c1ccc(CSc2nc3ccncc3[nH]2)cc1)N1CCCCC1	·	-10	1	-6	0
COC(=O)[C@H](CCSC)NC(=O)Nc1cccc(Br)c1	-1	-7	4	·	·
SMILES	Hep lipid drop	T cruzi repl	MPTP block	Lmaj promast	DTT redox prof
O=C(NNS(=O)(=O)c1ccc(F)cc1)C1CCN(Cc2cccc(F)c2)CC1	23	0	-1	86*	-1
COC(CNC(=O)CCc1c(C)nc2c(c(C)nn2-c2ccc(C)cc2)c1C)OC	-1	-6	0	·	·
CCNC(=S)N/N=C/c1cccc(OCc2c(F)cccc2Cl)c1	34	59*	2	10	0
CCOC(=O)c1ccc(N[C@@H]2CCN3C(=O)c4ccccc4[C@@H]3C[C@H]2O)cc1	·	·	-1	·	·
O=C(CCCCCN1C(=O)[C@@H]2Cc3ccccc3CN2C1=O)NCCc1ccccc1	-8	6	3	·	·
CCOc1ccc(NC(=O)CSc2nnc(CNC(=O)c3cccs3)o2)cc1	3	-15	0	·	·
CCOC(=O)N1CCN(C(=O)c2ccc(C)c(S(=O)(=O)Nc3cccc(C)c3C)c2)CC1	-13	5	2	98*	3
O=c1cc(CCl)nc2sc3ccccc3n12	5	61*	0	41	0
Cc1ccccc1NS(=O)(=O)c1ccc(C(=O)NCC(C)(C)N2CCOCC2)cc1	·	-3	0	·	·
CCN(CC)CCN(C(=O)c1ccc(S(=O)(=O)N(C)C2CCCCC2)cc1)c1nc2c(C)cccc2s1	2	33	1	·	·
O=C1c2ccccc2C(=O)N1CCN1CCCCC1	14	-17	-5	-15	1
O=C(COC(=O)c1ccc([N+](=O)[O-])s1)NC(c1ccccc1)c1ccccc1	8	10	2	67*	0
Cc1ccc(C(=O)N/C(=C\c2ccc(-c3ccc(Br)cc3)o2)C(=O)NCCCN(C)C)cc1	-11	77*	-8	100*	-2
Nc1ccccc1Sc1c[nH]c2ccccc12	-11	-2	0	·	·
Clc1cccc(Cl)c1-c1noc(CN2CCOCC2)n1	11	-3	1	·	·
Cc1cccc(NC(=O)N2CCCc3ccccc32)c1C	-2	-15	0	·	·
COc1cc(/C=N/n2cnnc2)ccc1OCc1ccc(C)cc1	-4	46	0	96*	0
CSc1ccc(/C=C/C(=O)c2ccc(NC(=O)C(C)C)cc2)cc1	·	17	5	100*	-3
O=C(Nc1nnc([C@H]2C[C@H](O)[C@@H](CO)O2)s1)NC1CCCCC1	·	·	-3	·	·
CC(C)(C)c1ccc(C(=O)NNc2cc(N3CCOCC3)nc(N3CCOCC3)n2)cc1	3	17	-3	4	-1
O=C(NCCCN1CCOCC1)c1cc2ccccc2o1	-3	-10	-1	79*	0
Cc1ncoc1C(=O)Nc1ccc(Oc2ccccc2)cc1	·	-17	1	17	-4
S=C(NCCCN1CCOCC1)Nc1ccc(Cl)cc1	-5	-10	1	99*	0
c1ccc(-c2c[n+]3c(n2-c2ccccc2)SCC3)cc1	5	55*	3	·	·
Cn1c(-c2ccccc2)cc2c3no[n+]([O-])c3ccc21	·	73*	-1	3	2
O=C(NCC(c1cccnc1)N1CCN(c2ccccc2F)CC1)c1cccc(Cl)c1 (configuration not stated)	0	53	-2	94*	0
Cc1ccccc1CC(=O)NC1CCN(Cc2ccccc2)CC1	0	40	1	·	·
CCN(CC)S(=O)(=O)c1ccc(/C=C/C(=O)Nc2cccc(F)c2)cc1	-2	34	40	11	1
CC(=O)N1CCCC(C)(C(=O)Nc2cccc(OC(C)C)c2)C1 (configuration not stated)	·	·	1	·	·
